Test results published in ChEMBL document CHEMBL1134346, “Labeling and evaluation of N-[11C]methylated quinoline-2-carboxamides as potential radioligands for visualization of peripheral benzodiazepine receptors” (J Med Chem, 2001).

Columns and labels:
Rattus norvegicus [1] = species on record: Rattus norvegicus; test: Tissue (muscle) distribution in Albino male CD rats after 15 minutes expressed as percent of injected dose per gram of organ.; assay type: ADME, organism-based; details: in vivo, 0.25 h
Outline: (§1)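 Male albino CD rats (225-250 g) received the 11C-labelled radioligand in saline by tail-vein injection. Three rats per time point were decapitated under light ether anaesthesia at 5, 15, 30, 60 or 90 min. Blood was collected heparinized and plasma separated by centrifugation. The pituitary was dissected from the brain. Lung, liver (three-lobe pieces) and right deltoid muscle were sampled, washed in cold saline, gamma-counted and weighed. Results are %I.D./g.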

[2] = biological target: Translocator protein (Rattus norvegicus) (UniProt P16257); test: Tissue (kidney) concentration of radioactivity at 30 min post-injection into Albino male CD rats after pretreatment with cold PK 11195.; assay type: functional, tissue-based
Sequence of Translocator protein (Rattus norvegicus) (P16257 whole entry, looked up): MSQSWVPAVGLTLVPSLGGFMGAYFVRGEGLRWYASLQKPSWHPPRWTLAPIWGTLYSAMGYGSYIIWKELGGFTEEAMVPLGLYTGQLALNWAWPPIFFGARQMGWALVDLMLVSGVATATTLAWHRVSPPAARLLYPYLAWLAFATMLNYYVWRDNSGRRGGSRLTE
Outline: (§2)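 Separate groups of five rats received tail-vein PK 11195 (1.4-1.6 mg; 5 mg/kg) in 30 µL DMSO:EtOH 1:1, or vehicle alone, immediately before iv radioligand (90-170 µCi in saline, 0.9-1 Ci/µmol). Rats were decapitated at 30 min and tissues gamma-counted; values are %I.D./g.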

Rattus norvegicus [3] = species on record: Rattus norvegicus; test: Tissue (heart) concentration of radioactivity at 30 min post-injection into Albino male CD rats with vehicle.; assay type: ADME, organism-based; details: in vivo, 0.5 h; outline: as §2
Rattus norvegicus [4] = species on record: Rattus norvegicus; test: Tissue (muscle) distribution in Albino male CD rats after 30 minutes expressed as percent of injected dose per gram of organ.; assay type: ADME, organism-based; details: in vivo, 0.5 h; outline: as §1
Rattus norvegicus [5] = species on record: Rattus norvegicus; test: Tissue (blood) distribution in Albino male CD rats after 60 minutes expressed as percent of injected dose per gram of organ.; assay type: ADME, organism-based; details: in vivo, 1 h
Outline: (§3)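 Radioligand given in saline into tail vein of male albino CD rats (225-250 g); 100-200 µCi per animal, 1-2 Ci/µmol at injection depending on radioligand. Three rats per time point were decapitated under light ether anaesthesia. Blood, plasma, brain regions and washed organs were weighed and gamma-counted. Uptake is %I.D./g tissue, mean ± SD.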

Rattus norvegicus [6] = species on record: Rattus norvegicus; test: Tissue (adrenal gland) concentration of radioactivity at 30 min post-injection into Albino male CD rats with vehicle.; assay type: ADME, organism-based; details: in vivo, 0.5 h; outline: as §2
Rattus norvegicus [7] = species on record: Rattus norvegicus; test: Tissue (cortex) distribution in Albino male CD rats after 60 minutes expressed as percent of injected dose per gram of organ.; assay type: ADME, organism-based; details: in vivo, 1 h; outline: as §3
Rattus norvegicus [8] = species on record: Rattus norvegicus; test: Tissue (pituitary) concentration of radioactivity at 30 min post-injection into Albino male CD rats with vehicle.; assay type: ADME, organism-based, Pituitary gland; details: in vivo, 0.5 h
Outline: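 Blocking study in male albino CD rats, five per group. Immediately before the 11C radioligand (in saline, i.v. tail vein), rats received 30 µL tail-vein PK 11195 (5 mg/kg; 1.4-1.6 mg) in DMSO:EtOH 1:1, or vehicle. Rats were decapitated at 30 min. Tissues were dissected, washed, gamma-counted and weighed as in the biodistribution study. Results are %I.D./g.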

Rattus norvegicus [9] = species on record: Rattus norvegicus; test: Tissue (blood) concentration of radioactivity at 30 min post-injection into Albino male CD rats with vehicle.; assay type: ADME, organism-based; details: in vivo, 0.5 h; outline: as §2
Rattus norvegicus [10] = species on record: Rattus norvegicus; test: Tissue (blood) distribution in Albino male CD rats after 15 minutes expressed as percent of injected dose per gram of organ.; assay type: ADME, organism-based; details: in vivo, 0.25 h; outline: as §3
Rattus norvegicus [11] = species on record: Rattus norvegicus; test: Tissue (blood) concentration of radioactivity at 30 min post-injection into Albino male CD rats with vehicle; assay type: ADME, organism-based; details: in vivo, 0.5 h; outline: as §2
Rattus norvegicus [12] = species on record: Rattus norvegicus; test: Tissue (Muscle) distribution in Albino male CD rats after 15 minutes expressed as percent of injected dose per gram of organ.; assay type: ADME, organism-based; details: in vivo, 0.25 h; outline: as §3

SMILES	I.D./g (Rattus norvegicus [1]) [%]	I.D./g [2] [%]	I.D./g (Rattus norvegicus [3]) [%]	I.D./g (Rattus norvegicus [4]) [%]	I.D./g (Rattus norvegicus [5]) [%]	I.D./g (Rattus norvegicus [6]) [%]	I.D./g (Rattus norvegicus [7]) [%]	I.D./g (Rattus norvegicus [8]) [%]	I.D./g (Rattus norvegicus [9]) [%]	I.D./g (Rattus norvegicus [10]) [%]	I.D./g (Rattus norvegicus [11]) [%]	I.D./g (Rattus norvegicus [12]) [%]
CCC(C)N(C)C(=O)c1nc2ccccc2c(-c2ccccc2F)c1C (stereo not given)	0.13	0.12	0.35	0.1	0.08	1.79	0.07	0.09	0.04	0.14	–	–
Cc1c(C(=O)N(C)Cc2ccccc2)nc2ccccc2c1-c1ccccc1	–	< 0.05	0.35	0.26	0.06	0.62	0.06	0.11	–	0.09	0.01	0.25
CCC(C)N(C)C(=O)c1nc2ccccc2c(-c2ccccc2)c1C (stereo not given)	0.14	< 0.16	0.77	0.16	0.03	1.6	0.04	0.25	0.03	0.08	–	–
